According to ChEMBL document CHEMBL2331158, “Isocoumarin derivatives and benzofurans from a sponge-derived Penicillium sp. fungus” (2013):
In brackets after ≈: the same amount, converted by molar mass. Activity calls are given as the source filed them. The rule behind the calls is not given here.

Assays:
Vibrio parahaemolyticus = assay: Antibacterial activity against Vibrio parahaemolyticus ATCC 17802 assessed as growth inhibition after 18 hrs by broth dilution method; format: functional; details: ATCC 17802, 18 h
In short: (§1)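 Conventional broth dilution assay, run across a panel of nine bacterial strains (Gram-positive and Vibrio species included), with ciprofloxacin as the positive control.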

HL-60 = assay: Cytotoxicity against human HL60 cells assessed as cell viability after 6 days by MTT assay; format: functional, cell-based
Bacillus cereus = assay: Antibacterial activity against Bacillus cereus ACCC 11077 assessed as growth inhibition after 18 hrs by broth dilution method; details: ACCC 11077, 18 h
Staphylococcus aureus = assay: Antibacterial activity against Staphylococcus aureus ATCC 27154 assessed as growth inhibition after 18 hrs by broth dilution method; format: functional; details: ATCC 27154, 18 h; in short: as §1
A549 = assay: Cytotoxicity against human A549 cells assessed as cell viability after 6 days by MTT assay; format: functional, cell-based
Staphylococcus = assay: Antibacterial activity against Staphylococcus albus ATCC 8799 assessed as growth inhibition after 18 hrs by broth dilution method; format: functional; details: ATCC 8799, 18 h; in short: as §1
K562 = assay: Cytotoxicity against human K562 cells assessed as cell viability after 6 days by MTT assay; format: functional, cell-based

CC(O)c1coc(=O)c2c(O)cc(O)c(O)c12 (stereo not given)
MIC (Vibrio parahaemolyticus): 6.25 µM (≈ 1.49 µg/mL) | Activity (HL-60): inactive | MIC (Bacillus cereus): 6.25 µM (≈ 1.49 µg/mL) | MIC (Staphylococcus aureus): 12.5 µM (≈ 2.98 µg/mL) | Activity (A549): inactive | MIC (Staphylococcus): > 25 µM | Activity (K562): inactive

CC(=O)CCC[C@@H]1Cc2cccc(O)c2C(=O)O1 [ASPERGILLUMARIN A]
MIC (Vibrio parahaemolyticus): > 25 µM | Activity (HL-60): inactive | MIC (Bacillus cereus): > 25 µM | MIC (Staphylococcus aureus): > 25 µM | Activity (A549): inactive | MIC (Staphylococcus): 12.5 µM (≈ 3.1 µg/mL) | Activity (K562): inactive

C[C@H](O)CCC[C@@H]1Cc2cccc(O)c2C(=O)O1 [ASPERGILLUMARIN B]
MIC (Vibrio parahaemolyticus): > 25 µM | Activity (HL-60): inactive | MIC (Bacillus cereus): > 25 µM | MIC (Staphylococcus aureus): > 25 µM | Activity (A549): inactive | MIC (Staphylococcus): 12.5 µM (≈ 3.13 µg/mL) | Activity (K562): inactive

O=C(O)c1cn(C2CC2)c2cc(N3CCNCC3)c(F)cc2c1=O [CIPROFLOXACIN]
MIC (Vibrio parahaemolyticus): 0.16 µM (≈ 0.053 µg/mL) | MIC (Bacillus cereus): 0.625 µM (≈ 0.207 µg/mL) | MIC (Staphylococcus aureus): 0.16 µM (≈ 0.053 µg/mL) | MIC (Staphylococcus): 0.312 µM (≈ 0.103 µg/mL)

COc1cc(O)cc2c(CO)c(C)oc12 [PENICIFURAN A]
MIC (Vibrio parahaemolyticus): 25 µM (≈ 5.21 µg/mL) | Activity (HL-60): inactive | MIC (Bacillus cereus): 12.5 µM (≈ 2.6 µg/mL) | MIC (Staphylococcus aureus): 25 µM (≈ 5.21 µg/mL) | Activity (A549): inactive | MIC (Staphylococcus): 3.13 µM (≈ 0.652 µg/mL) | Activity (K562): inactive

COc1cc(O)cc2c(COC(C)=O)c(C)oc12 [PENICIFURAN B]
MIC (Vibrio parahaemolyticus): > 25 µM | Activity (HL-60): inactive | MIC (Bacillus cereus): > 25 µM | MIC (Staphylococcus aureus): > 25 µM | Activity (A549): inactive | MIC (Staphylococcus): 12.5 µM (≈ 3.13 µg/mL) | Activity (K562): inactive

Cc1oc2c(O)cc(O)cc2c1C=O [PENICIFURAN C]
MIC (Vibrio parahaemolyticus): > 25 µM | Activity (HL-60): inactive | MIC (Bacillus cereus): 12.5 µM (≈ 2.4 µg/mL) | MIC (Staphylococcus aureus): 12.5 µM (≈ 2.4 µg/mL) | Activity (A549): inactive | MIC (Staphylococcus): 25 µM (≈ 4.8 µg/mL) | Activity (K562): inactive

CC(=O)c1coc2c(O)cc(O)cc12 [PENICIFURAN D]
MIC (Vibrio parahaemolyticus): 25 µM (≈ 4.8 µg/mL) | Activity (HL-60): inactive | MIC (Bacillus cereus): 25 µM (≈ 4.8 µg/mL) | MIC (Staphylococcus aureus): > 25 µM | Activity (A549): inactive | MIC (Staphylococcus): 25 µM (≈ 4.8 µg/mL) | Activity (K562): inactive

O=c1oc(CO)c(CO)c2cc(O)cc(O)c12 [PENICIMARIN F]
MIC (Vibrio parahaemolyticus): > 25 µM | Activity (HL-60): inactive | MIC (Bacillus cereus): > 25 µM | MIC (Staphylococcus aureus): 12.5 µM (≈ 2.98 µg/mL) | Activity (A549): inactive | MIC (Staphylococcus): > 25 µM | Activity (K562): inactive
